ChEMBL document CHEMBL5303300, “EUbOPEN Chemogenomics Library - Multiplex” (2023)
Several values for one entry are separate records, joined by “and”; a condition that tells them apart may be missing. Identical values can stand only once.

Assays:
HEK-293T = experiment: Multiplex assay against HEK293T; assay type: toxicity, cell-based; conditions: human, number of replicates 2
In short: (§1)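 On a CQ1 microscope at 37°C and 5% CO2, live cells were imaged after compound addition. They had been stained at seeding with Hoechst33342, BioTracker Green Microtubule Cytoskeleton Dye, MitoTracker Red and Annexin V Alexa Fluor 680. CellPathfinder machine-learning gating assigned cells to Hoechst high-intensity objects or normal cells, normal cells to healthy, pyknosed or fragmented nuclei, and pyknosed cells to mitotic or apoptotic. Tubulin, mitochondrial-mass and membrane-permeability phenotypes are per cents of healthy-nucleus cells.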

U2OS = experiment: Multiplex assay against U2OS; assay type: toxicity, cell-based; conditions: human, number of replicates 2; in short: as §1
[1] = 24 h, 1 µM, compound concentration 1 uM
[2] = 24 h, 10 µM, compound concentration 10 uM
[3] = 48 h, 1 µM, compound concentration 1 uM
[4] = 48 h, 10 µM, compound concentration 10 uM
[5] = 12 h, 1 µM, compound concentration 1 uM
[6] = 12 h, 10 µM, compound concentration 10 uM

SMILES: COc1cc(N(C)c2ccnc3ccc(C(F)(F)F)cc23)cc(OC)c1OC
- Population Mitotic Cells (%) (HEK-293T; [1]): 45% and 63%
- Population Normal (%) (HEK-293T; [1]): 92% and 93%
- Population Pyknosed Nuclei (%) (HEK-293T; [1]): 10% and 8%
- Population Tubulin-Different-Phenotype (%) (HEK-293T; [1]): 33% and 26%
- Total Cell Count (HEK-293T; [1]): 845 and 846
- Population Apoptotic (%) (HEK-293T; [2]): 46% and 53%
- Population Fragmented Nuclei (%) (HEK-293T; [2]): 3% and 4%
- Population Healthy Nuclei (%) (HEK-293T; [2]): 84% and 83%
- Population Hoechst High Intensity Objects (%) (HEK-293T; [2]): 5%
- Population Membrane Permeable-Phenotype (%) (HEK-293T; [2]): 3% and 1%
- Population Mitochondria Different-Phenotype (%) (HEK-293T; [2]): 31% and 20%
- Population Mitotic Cells (%) (HEK-293T; [2]): 53% and 46%
- Population Normal (%) (HEK-293T; [2]): 94%
- Population Pyknosed Nuclei (%) (HEK-293T; [2]): 11% and 12%
- Population Tubulin-Different-Phenotype (%) (HEK-293T; [2]): 69% and 64%
- Total Cell Count (HEK-293T; [2]): 762 and 740
- Population Apoptotic (%) (HEK-293T; [3]): 16% and 24%
- Population Fragmented Nuclei (%) (HEK-293T; [3]): 12% and 11%
- Population Healthy Nuclei (%) (HEK-293T; [3]): 83% and 84%
- Population Hoechst High Intensity Objects (%) (HEK-293T; [3]): 7%
- Population Membrane Permeable-Phenotype (%) (HEK-293T; [3]): 5% and 4%
- Population Mitochondria Different-Phenotype (%) (HEK-293T; [3]): 0%
- Population Mitotic Cells (%) (HEK-293T; [3]): 83% and 75%
- Population Normal (%) (HEK-293T; [3]): 92%
- Population Pyknosed Nuclei (%) (HEK-293T; [3]): 3%
- Population Tubulin-Different-Phenotype (%) (HEK-293T; [3]): 12% and 11%
- Total Cell Count (HEK-293T; [3]): 2086 and 2004
- Population Apoptotic (%) (HEK-293T; [4]): 26% and 38%
- Population Fragmented Nuclei (%) (HEK-293T; [4]): 9% and 7%
- Population Healthy Nuclei (%) (HEK-293T; [4]): 85% and 86%
- Population Hoechst High Intensity Objects (%) (HEK-293T; [4]): 7% and 8%
- Population Membrane Permeable-Phenotype (%) (HEK-293T; [4]): 3% and 1%
- Population Mitochondria Different-Phenotype (%) (HEK-293T; [4]): 9%
- Population Mitotic Cells (%) (HEK-293T; [4]): 73% and 61%
- Population Normal (%) (HEK-293T; [4]): 92% and 91%
- Population Pyknosed Nuclei (%) (HEK-293T; [4]): 5%
- Population Tubulin-Different-Phenotype (%) (HEK-293T; [4]): 48% and 46%
- Total Cell Count (HEK-293T; [4]): 1391 and 1324
- Population Apoptotic (%) (U2OS; [5]): 75% and 100%
- Population Healthy Nuclei (%) (U2OS; [5]): 84% and 54%
- Population Hoechst High Intensity Objects (%) (U2OS; [5]): 0%
- Population Membrane Permeable-Phenotype (%) (U2OS; [5]): 2% and 8%
- Population Mitochondria Different-Phenotype (%) (U2OS; [5]): 3% and 0%
- Population Mitotic Cells (%) (U2OS; [5]): 25% and 0%
- Population Normal (%) (U2OS; [5]): 100%
- Population Pyknosed Nuclei (%) (U2OS; [5]): 10% and 22%
- Population Tubulin-Different-Phenotype (%) (U2OS; [5]): 76% and 50%
- Population Apoptotic (%) (U2OS; [6]): 50% and 51%
- Population Healthy Nuclei (%) (U2OS; [6]): 65% and 78%
- Population Hoechst High Intensity Objects (%) (U2OS; [6]): 0%
- Population Membrane Permeable-Phenotype (%) (U2OS; [6]): 10% and 4%
- Population Mitochondria Different-Phenotype (%) (U2OS; [6]): 10% and 5%
- Population Mitotic Cells (%) (U2OS; [6]): 50% and 48%
- Population Normal (%) (U2OS; [6]): 100%
- Population Pyknosed Nuclei (%) (U2OS; [6]): 6% and 16%
- Population Tubulin-Different-Phenotype (%) (U2OS; [6]): 26% and 34%
- Population Apoptotic (%) (U2OS; [1]): 100% and 86%
- Population Fragmented Nuclei (%) (U2OS; [1]): 10% and 3%
- Population Healthy Nuclei (%) (U2OS; [1]): 75% and 92%
- Population Hoechst High Intensity Objects (%) (U2OS; [1]): 0%
- Population Membrane Permeable-Phenotype (%) (U2OS; [1]): 0%
- Population Mitochondria Different-Phenotype (%) (U2OS; [1]): 4% and 0%
- Population Mitotic Cells (%) (U2OS; [1]): 0% and 13%
- Population Normal (%) (U2OS; [1]): 100%
- Population Pyknosed Nuclei (%) (U2OS; [1]): 14% and 4%
- Population Tubulin-Different-Phenotype (%) (U2OS; [1]): 57% and 76%
- Population Apoptotic (%) (U2OS; [2]): 66% and 75%
- Population Healthy Nuclei (%) (U2OS; [2]): 65% and 79%
- Population Hoechst High Intensity Objects (%) (U2OS; [2]): 0%
- Population Membrane Permeable-Phenotype (%) (U2OS; [2]): 0% and 5%
- Population Mitochondria Different-Phenotype (%) (U2OS; [2]): 14% and 9%
- Population Mitotic Cells (%) (U2OS; [2]): 33% and 24%
- Population Normal (%) (U2OS; [2]): 100%
- Population Pyknosed Nuclei (%) (U2OS; [2]): 9% and 15%
- Population Tubulin-Different-Phenotype (%) (U2OS; [2]): 47% and 45%
- Population Apoptotic (%) (U2OS; [3]): 75% and 73%
- Population Fragmented Nuclei (%) (U2OS; [3]): 11% and 3%
- Population Healthy Nuclei (%) (U2OS; [3]): 80% and 90%
- Population Hoechst High Intensity Objects (%) (U2OS; [3]): 0%
- Population Membrane Permeable-Phenotype (%) (U2OS; [3]): 2% and 1%
- Population Mitochondria Different-Phenotype (%) (U2OS; [3]): 2% and 0%
- Population Mitotic Cells (%) (U2OS; [3]): 25% and 26%
- Population Normal (%) (U2OS; [3]): 100%
- Population Pyknosed Nuclei (%) (U2OS; [3]): 7% and 6%
- Population Tubulin-Different-Phenotype (%) (U2OS; [3]): 76% and 84%
- Population Apoptotic (%) (U2OS; [4]): 66% and 72%
- Population Healthy Nuclei (%) (U2OS; [4]): 58% and 87%
- Population Hoechst High Intensity Objects (%) (U2OS; [4]): 0%
- Population Membrane Permeable-Phenotype (%) (U2OS; [4]): 11% and 3%
- Population Mitochondria Different-Phenotype (%) (U2OS; [4]): 14% and 4%
- Population Mitotic Cells (%) (U2OS; [4]): 33% and 27%
- Population Normal (%) (U2OS; [4]): 100%
- Population Pyknosed Nuclei (%) (U2OS; [4]): 26% and 9%
- Population Tubulin-Different-Phenotype (%) (U2OS; [4]): 40% and 49%
